Laboratory results from ChEMBL document CHEMBL4002606, “Discovery of FZU-03,010 as a self-assembling anticancer amphiphile for acute myeloid leukemia” (Bioorg Med Chem Lett, 2017).
Active and inactive are the calls of the source. The calls are words filed in the database; no cut-off is given here.

Columns and labels:
HL-60 [1] = experiment: Growth inhibition of human HL60 cells at 40 uM after 48 hrs by MTT assay relative to control; format: functional; conditions: for inhibition of growth at 40 µM: HL-60, 48 h, read-out: GI
HL-60 [2] = experiment: Growth inhibition of human HL60 cells at 20 uM after 48 hrs by MTT assay relative to control; format: functional; conditions: for inhibition of growth at 20 µM: HL-60, 48 h, read-out: GI
HL-60 [3] = experiment: Growth inhibition of human HL60 cells at 2.5 uM after 48 hrs by MTT assay relative to control; format: functional; conditions: for inhibition of growth at 2.5 µM: HL-60, 48 h, read-out: GI
HL-60 [4] = experiment: Growth inhibition of human HL60 cells after 48 hrs by MTT assay; format: functional, cell-based; conditions: HL-60, 48 h
Outline: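 HL-60 human promyelocytic leukemia cells; proliferation inhibition of the cells measured and reported as IC50; values are mean ± SE of at least three independent experiments.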

HL-60 [5] = experiment: Growth inhibition of human HL60 cells at 0.63 uM after 48 hrs by MTT assay relative to control; format: functional; conditions: for inhibition of growth at 0.63 µM: HL-60, 48 h, read-out: GI
HL-60 [6] = experiment: Growth inhibition of human HL60 cells at 5 uM after 48 hrs by MTT assay relative to control; format: functional; conditions: for inhibition of growth at 5 µM: HL-60, 48 h, read-out: GI
HL-60 [7] = experiment: Growth inhibition of human HL60 cells at 10 uM after 48 hrs by MTT assay relative to control; format: functional; conditions: for inhibition of growth at 10 µM: HL-60, 48 h, read-out: GI
HL-60 [8] = experiment: Growth inhibition of human HL60 cells at 1.25 uM after 48 hrs by MTT assay relative to control; format: functional; conditions: for inhibition of growth at 1.25 µM: HL-60, 48 h, read-out: GI
HL-60 [9] = experiment: Induction of apoptosis in human HL60 cells assessed as PARP cleavage up to 80 uM after 24 hrs by Western blot method; format: functional, cell-based
Outline: (§1)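 HL-60 cells treated at different concentrations; lysates probed with specific antibodies against procaspase-3, cleaved caspase-9, PARP, Bcl-2, phospho-P70S6K and phospho-Akt; actin used as loading control.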

HL-60 [10] = experiment: Induction of apoptosis in human HL60 cells assessed as necrotic cells at 80 uM after 24 hrs by Annexin V-PE/7AAD staining based flow cytometry (reference value: 1.08%); format: functional
HL-60 [11] = experiment: Induction of apoptosis in human HL60 cells assessed as late apoptotic cells at 80 uM after 24 hrs by Annexin V-PE/7AAD staining based flow cytometry (reference value: 3.64%); format: functional
[12] = molecular target: Serine/threonine-protein kinase mTOR (Homo sapiens) (UniProt P42345); experiment: Inhibition of mTOR in human HL60 cells assessed as reduction in P70S6K phosphorylation at Thr389-residue up to 80 uM after 24 hrs by Western blot method; format: cell-based; outline: as §1
HL-60 [13] = experiment: Induction of apoptosis in human HL60 cells assessed as downregulation of procaspase-3 expression after 24 hrs by Western blot method; format: functional, cell-based; outline: as §1
Homo sapiens [14] = species on record: Homo sapiens; experiment: Inhibition of PI3K in human HL60 cells assessed as reduction in Akt phosphorylation at Ser473-residue up to 80 uM after 24 hrs by Western blot method; format: cell-based; outline: as §1
HL-60 [15] = experiment: Induction of apoptosis in human HL60 cells assessed as live cells at 80 uM after 24 hrs by Annexin V-PE/7AAD staining based flow cytometry (reference value: 90.9%); format: functional
HL-60 [16] = experiment: Induction of apoptosis in human HL60 cells assessed as early apoptotic cells at 80 uM after 24 hrs by Annexin V-PE/7AAD staining based flow cytometry (reference value: 4.42%); format: functional
HL-60 [17] = experiment: Induction of apoptosis in human HL60 cells assessed as caspase-9 cleavage after 24 hrs by Western blot method; format: functional, cell-based; outline: as §1
HL-60 [18] = experiment: Induction of apoptosis in human HL60 cells assessed as downregulation of Bcl2 expression up to 80 uM after 24 hrs by Western blot method; format: functional, cell-based; outline: as §1
Homo sapiens [19] = species on record: Homo sapiens; experiment: Inhibition of PI3K in human HL60 cells assessed as reduction in Akt phosphorylation at Ser473-residue up to 4 uM after 24 hrs by Western blot method; format: cell-based; outline: as §1
[20] = Induction of nanoparticle formation in DMSO/deionized water at 1.5 mg/ml
HL-60 [21] = experiment: Induction of apoptosis in human HL60 cells assessed as PARP cleavage up to 4 uM after 24 hrs by Western blot method; format: functional, cell-based; outline: as §1
[22] = Induction of nanoparticle formation in DMSO/deionized water after 25 days by dynamic light scattering assay
HL-60 [23] = experiment: Induction of apoptosis in human HL60 cells assessed as downregulation of Bcl2 expression up to 4 uM after 24 hrs by Western blot method; format: functional, cell-based; outline: as §1
[24] = molecular target: Serine/threonine-protein kinase mTOR (Homo sapiens) (UniProt P42345); experiment: Inhibition of mTOR in human HL60 cells assessed as reduction in P70S6K phosphorylation at Thr389-residue up to 4 uM after 24 hrs by Western blot method; format: cell-based; outline: as §1
[25] = molecular target: Serine/threonine-protein kinase mTOR (Homo sapiens) (UniProt P42345); experiment: Inhibition of mTOR in human HL60 cells assessed as reduction in P70S6K phosphorylation at Thr389-residue up to 10 uM after 24 hrs by Western blot method; format: cell-based; outline: as §1
HL-60 [26] = experiment: Induction of apoptosis in human HL60 cells assessed as PARP cleavage up to 10 uM after 24 hrs by Western blot method; format: functional, cell-based; outline: as §1
HL-60 [27] = experiment: Induction of apoptosis in human HL60 cells assessed as live cells at 10 uM after 24 hrs by Annexin V-PE/7AAD staining based flow cytometry (reference value: 90.9%); format: functional
HL-60 [28] = experiment: Induction of apoptosis in human HL60 cells assessed as early apoptotic cells at 10 uM after 24 hrs by Annexin V-PE/7AAD staining based flow cytometry (reference value: 4.42%); format: functional
HL-60 [29] = experiment: Induction of apoptosis in human HL60 cells assessed as late apoptotic cells at 10 uM after 24 hrs by Annexin V-PE/7AAD staining based flow cytometry (reference value: 3.64%); format: functional
Homo sapiens [30] = species on record: Homo sapiens; experiment: Inhibition of PI3K in human HL60 cells assessed as reduction in Akt phosphorylation at Ser473-residue up to 10 uM after 24 hrs by Western blot method; format: cell-based; outline: as §1
HL-60 [31] = experiment: Induction of apoptosis in human HL60 cells assessed as downregulation of Bcl2 expression up to 10 uM after 24 hrs by Western blot method; format: functional, cell-based; outline: as §1
HL-60 [32] = experiment: Induction of apoptosis in human HL60 cells assessed as necrotic cells at 10 uM after 24 hrs by Annexin V-PE/7AAD staining based flow cytometry (reference value: 1.08%); format: functional
[33] = Aqueous solubility of the compound in water by HPLC method; format: physicochemical

SMILES	inhibition of growth at 40 µM (HL-60 [1]) [%]	inhibition of growth at 20 µM (HL-60 [2]) [%]	inhibition of growth at 2.5 µM (HL-60 [3]) [%]	IC50 (HL-60 [4]) [µM]	growth inhibition (GI) (HL-60 [5])	inhibition of growth at 5 µM (HL-60 [6]) [%]	inhibition of growth at 10 µM (HL-60 [7]) [%]	inhibition of growth at 1.25 µM (HL-60 [8]) [%]	inhibition of growth at 0.63 µM (HL-60 [5]) [%]	further results
C=CCNc1nc2c(s1)C[C@]1(C)[C@H]3CC=C4[C@@H]5[C@@H](C)[C@H](C)CC[C@]5(C(=O)O)CC[C@@]4(C)[C@]3(C)CC[C@H]1C2(C)C	49.8	34.7	4.73	> 40	inactive	13.4	20.3	0.33	–	–
C[C@H]1[C@H](C)CC[C@]2(C(=O)N(CCO)CCO)CC[C@]3(C)C(=CC[C@@H]4[C@@]5(C)Cc6cn[nH]c6C(C)(C)[C@@H]5CC[C@]43C)[C@H]12	93.6	94	19.3	5.21	–	64.8	86.8	2.47	3.54	–
C[C@H]1[C@H](C)CC[C@]2(C(=O)O)CC[C@]3(C)C(=CC[C@@H]4[C@@]5(C)C/C(=C/O)C(=O)C(C)(C)[C@@H]5CC[C@]43C)[C@H]12	89.8	72.4	33.9	5.44	–	50.3	67	18.5	9.03	–
C[C@H]1[C@H](C)CC[C@]2(C(=O)O)CC[C@]3(C)C(=CC[C@@H]4[C@@]5(C)CC[C@H](O)C(C)(C)[C@@H]5CC[C@]43C)[C@H]12 [URSOLIC ACID]	–	–	–	> 40	inactive	–	–	–	–	growth inhibition (GI) (HL-60 [1]): inactive; growth inhibition (GI) (HL-60 [2]): inactive; Activity (HL-60 [9]): Active; growth inhibition (GI) (HL-60 [3]): inactive; Activity (HL-60 [10]): 0.835%; Activity (HL-60 [11]): 2.43%; inhibition [12]: Active; growth inhibition (GI) (HL-60 [6]): inactive; Activity (HL-60 [13]): Dose-dependent effect; growth inhibition (GI) (HL-60 [7]): inactive; inhibition (Homo sapiens [14]): Active; Activity (HL-60 [15]): 83.4%; growth inhibition (GI) (HL-60 [8]): inactive; Activity (HL-60 [16]): 13.3%; Activity (HL-60 [17]): Dose-dependent effect; Activity (HL-60 [18]): inactive
C[C@H]1[C@H](C)CC[C@]2(C(=O)O)CC[C@]3(C)C(=CC[C@@H]4[C@@]5(C)CCC(=O)C(C)(C)[C@@H]5CC[C@]43C)[C@H]12 [URSONIC ACID]	–	–	–	> 40	inactive	–	–	–	–	growth inhibition (GI) (HL-60 [1]): inactive; growth inhibition (GI) (HL-60 [2]): inactive; growth inhibition (GI) (HL-60 [3]): inactive; growth inhibition (GI) (HL-60 [6]): inactive; growth inhibition (GI) (HL-60 [7]): inactive; growth inhibition (GI) (HL-60 [8]): inactive
C[C@H]1[C@H](C)CC[C@]2(C(=O)O)CC[C@]3(C)C(=CC[C@@H]4[C@@]5(C)Cc6sc(N)nc6C(C)(C)[C@@H]5CC[C@]43C)[C@H]12	59.2	12.9	–	40	inactive	–	–	–	–	growth inhibition (GI) (HL-60 [3]): inactive; growth inhibition (GI) (HL-60 [6]): inactive; growth inhibition (GI) (HL-60 [7]): inactive; growth inhibition (GI) (HL-60 [8]): inactive
C[C@H]1[C@H](C)CC[C@]2(C(=O)N3CCNCC3)CC[C@]3(C)C(=CC[C@@H]4[C@@]5(C)Cc6cn[nH]c6C(C)(C)[C@@H]5CC[C@]43C)[C@H]12	–	–	–	–	–	–	–	–	–	inhibition (Homo sapiens [19]): Active; Activity [20]: Active; Activity (HL-60 [21]): Active; Activity (HL-60 [13]): Dose-dependent effect; Activity [22]: Active; Activity (HL-60 [17]): Dose-dependent effect; Activity (HL-60 [23]): Active; inhibition [24]: Active
C[C@H]1[C@H](C)CC[C@]2(C(=O)O)CC[C@]3(C)C(=CC[C@@H]4[C@@]5(C)Cc6c[nH]nc6C(C)(C)[C@@H]5CC[C@]43C)[C@H]12	94.7	93.2	8.55	6.26	–	16.3	79.5	7.54	5.36	inhibition [25]: Active; Activity (HL-60 [26]): Active; Activity (HL-60 [27]): 76.3%; Activity (HL-60 [28]): 19.5%; Activity (HL-60 [13]): Dose-dependent effect; Activity (HL-60 [29]): 3.98%; Activity (HL-60 [17]): Dose-dependent effect; inhibition (Homo sapiens [30]): Active; Activity (HL-60 [31]): Active; Activity (HL-60 [32]): 0.231%
CC(=O)NN/C=C1/C[C@]2(C)[C@H]3CC=C4[C@@H]5[C@@H](C)[C@H](C)CC[C@]5(C(=O)O)CC[C@@]4(C)[C@]3(C)CC[C@H]2C(C)(C)C1=O	93.1	69.7	28.8	5.64	–	41.7	61.7	20.7	9.96	–
C[C@H]1[C@H](C)CC[C@]2(C(=O)N3CCNCC3)CC[C@]3(C)C(=CC[C@@H]4[C@@]5(C)CCC(=O)C(C)(C)[C@@H]5CC[C@]43C)[C@H]12	94.8	92.5	43.7	2.64	–	82.2	92.7	22.5	10.6	–
C[C@H]1[C@H](C)CC[C@]2(C(=O)N(CCO)CCO)CC[C@]3(C)C(=CC[C@@H]4[C@@]5(C)CCC(=O)C(C)(C)[C@@H]5CC[C@]43C)[C@H]12	92.7	86.5	12.4	7.04	–	26.7	53.7	8.43	9.32	–
C[C@H]1[C@H](C)CC[C@]2(C(=O)N3CCNCC3)CC[C@]3(C)C(=CC[C@@H]4[C@@]5(C)Cc6cn[nH]c6C(C)(C)[C@@H]5CC[C@]43C)[C@H]12.Cl	–	–	–	–	–	–	–	–	–	solubility [33]: > 150 µg/mL
COc1cccc2c1C(=O)c1c(O)c3c(c(O)c1C2=O)C[C@@](O)(C(=O)CO)C[C@@H]3O[C@H]1C[C@H](N)[C@H](O)[C@H](C)O1 [DOXORUBICIN]	> 99	> 99	85.6	< 0.63	–	95.4	> 99	82.5	80.8	–
